Measured values from ChEMBL document CHEMBL3351900, “Conjugation of a nonspecific antiviral sapogenin with a specific HIV fusion inhibitor: a promising strategy for discovering new antiviral therapeutics” (J Med Chem, 2014).
Square brackets hold non-standard residues; d marks the D form. Peptide text beside a SMILES is read from it. * marks the point of attachment. X1 = C=CCOC(=O)[C@]12CC[C@@H](C(=C)C)[C@@H]1[C@H]1CC[C@@H]3[C@@]4(C)CC[C@H](OC(=O)CCc5cn(CC(=O)*)nn5)C(C)(C)[C@@H]4CC[C@@]3(C)[C@]1(C)CC2; X9 = C=CCOC(=O)[C@]12CC[C@@H](C)[C@H](C)[C@H]1C1=CC[C@@H]3[C@@]4(C)CC[C@H](OC(=O)CCc5cn(CC(=O)*)nn5)C(C)(C)[C@@H]4CC[C@@]3(C)[C@]1(C)CC2; X3 = C=C(C)[C@@H]1CC[C@]2(C(=O)O)CC[C@]3(C)[C@H](CC[C@@H]4[C@@]5(C)CC[C@H](OC(=O)CCc6cn(CC(=O)*)nn6)C(C)(C)[C@@H]5CC[C@]43C)[C@@H]12; X5 = C=C(C)[C@@H]1CC[C@]2(C(=O)OCc3cn(CC(=O)*)nn3)CC[C@]3(C)[C@H](CC[C@@H]4[C@@]5(C)CC[C@H](OC(C)=O)C(C)(C)[C@@H]5CC[C@]43C)[C@@H]12; X4 = C=C(C)[C@@H]1CC[C@]2(C(=O)OCc3cn(CC(=O)*)nn3)CC[C@]3(C)[C@H](CC[C@@H]4[C@@]5(C)CC[C@H](O)C(C)(C)[C@@H]5CC[C@]43C)[C@@H]12; βAla = NCCC(=O)O

Key:
[1] = Selectivity index, ratio of CC50 for human MT2 cells to EC50 for HIV1 3B infected in human MT2 cells; format: toxicity, cell-based; settings: read-out: Ratio CC50/EC50
[2] = test system: Human immunodeficiency virus 1; assay: Antiviral activity against HIV1 3B infected in human MT2 cells assessed as inhibition of viral p24 antigen production by ELISA; format: functional, organism-based; settings: Human immunodeficiency virus 1, 3B
How it was run: (§1)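 MT-2 cells (1 × 10⁴) infected with 100 TCID₅₀ virus with or without peptides at graded concentrations. Culture supernatants collected on day 4 postinfection; p24 antigen quantified by ELISA. Percent inhibition and EC₅₀ calculated; tested in triplicate, mean ± standard deviation.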

[3] = Cytotoxicity against human MT2 cells after 4 days by XTT assay; format: cell-based
How it was run: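 MT-2 cells (5 × 10⁵/mL) mixed with equal volumes of graded conjugate concentrations and held at 37 °C for 4 days. XTT (1 mg/mL) with 0.02 μM phenazine methosulfate added for 4 h, then A450 read. CC50 calculated from the dose–response.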

[4] = test system: Human immunodeficiency virus 1; assay: Antiviral activity against HIV1 BaL infected in human […] cells assessed as inhibition of viral replication; format: functional, organism-based; settings: Human immunodeficiency virus 1, BaL; how it was run: as §1

Compound: C=C(C)[C@@H]1CC[C@]2(C(=O)O)CC[C@]3(C)[C@H](CC[C@@H]4[C@@]5(C)CC[C@H](OC(=O)CCc6cn(CC(=O)NCCCC[C@H](NC(=O)CCNC(=O)[C@H](CC(C)C)NC(=O)[C@H](CC(C)C)NC(=O)[C@H](CCC(=O)O)NC(=O)[C@H](CCC(N)=O)NC(=O)[C@H](CCC(=O)O)NC(=O)[C@H](CC(N)=O)NC(=O)[C@H](CCCCN)NC(=O)[C@H](CCC(=O)O)NC(=O)[C@H](CCC(N)=O)NC(=O)[C@H](CCC(N)=O)NC(=O)[C@H](CC(N)=O)NC(=O)[C@H](CCC(N)=O)NC(=O)[C@H](CO)NC(=O)[C@H](CCC(=O)O)NC(=O)[C@H](CCC(=O)O)NC(=O)[C@@H](NC(=O)[C@H](CC(C)C)NC(=O)[C@H](CO)NC(=O)[C@H](Cc7cnc[nH]7)NC(=O)[C@@H](NC(=O)[C@H](CC(C)C)NC(=O)[C@H](CO)NC(=O)[C@@H](NC(=O)[C@H](Cc7ccc(O)cc7)NC(=O)[C@H](CC(N)=O)NC(=O)[C@H](CC(N)=O)NC(C)=O)[C@@H](C)O)[C@@H](C)CC)[C@@H](C)CC)C(N)=O)nn6)C(C)(C)[C@@H]5CC[C@]43C)[C@@H]12 (Ac-NNYTSLIHSLIEESQNQQEKNEQELL[βAla]K(X3)-NH2)
- selectivity ratio [1]: > 406
- EC50 [2]: 61.6 nM
- CC50 at 96 h [3]: > 25000 nM
- EC50 [4]: 83.1 nM

Compound: C=C(C)[C@@H]1CC[C@]2(C(=O)OCc3cn(CC(=O)NCCCC[C@H](NC(=O)CCNC(=O)[C@H](CC(C)C)NC(=O)[C@H](CC(C)C)NC(=O)[C@H](CCC(=O)O)NC(=O)[C@H](CCC(N)=O)NC(=O)[C@H](CCC(=O)O)NC(=O)[C@H](CC(N)=O)NC(=O)[C@H](CCCCN)NC(=O)[C@H](CCC(=O)O)NC(=O)[C@H](CCC(N)=O)NC(=O)[C@H](CCC(N)=O)NC(=O)[C@H](CC(N)=O)NC(=O)[C@H](CCC(N)=O)NC(=O)[C@H](CO)NC(=O)[C@H](CCC(=O)O)NC(=O)[C@H](CCC(=O)O)NC(=O)[C@@H](NC(=O)[C@H](CC(C)C)NC(=O)[C@H](CO)NC(=O)[C@H](Cc4cnc[nH]4)NC(=O)[C@@H](NC(=O)[C@H](CC(C)C)NC(=O)[C@H](CO)NC(=O)[C@@H](NC(=O)[C@H](Cc4ccc(O)cc4)NC(=O)[C@H](CC(N)=O)NC(=O)[C@H](CC(N)=O)NC(C)=O)[C@@H](C)O)[C@@H](C)CC)[C@@H](C)CC)C(N)=O)nn3)CC[C@]3(C)[C@H](CC[C@@H]4[C@@]5(C)CC[C@H](O)C(C)(C)[C@@H]5CC[C@]43C)[C@@H]12 (Ac-NNYTSLIHSLIEESQNQQEKNEQELL[βAla]K(X4)-NH2)
- selectivity ratio [1]: > 50
- EC50 [2]: 154 nM
- CC50 at 96 h [3]: > 25000 nM
- EC50 [4]: 135 nM

Compound: C=C(C)[C@@H]1CC[C@]2(C(=O)OCc3cn(CC(=O)NCCCC[C@H](NC(=O)CCNC(=O)[C@H](CC(C)C)NC(=O)[C@H](CC(C)C)NC(=O)[C@H](CCC(=O)O)NC(=O)[C@H](CCC(N)=O)NC(=O)[C@H](CCC(=O)O)NC(=O)[C@H](CC(N)=O)NC(=O)[C@H](CCCCN)NC(=O)[C@H](CCC(=O)O)NC(=O)[C@H](CCC(N)=O)NC(=O)[C@H](CCC(N)=O)NC(=O)[C@H](CC(N)=O)NC(=O)[C@H](CCC(N)=O)NC(=O)[C@H](CO)NC(=O)[C@H](CCC(=O)O)NC(=O)[C@H](CCC(=O)O)NC(=O)[C@@H](NC(=O)[C@H](CC(C)C)NC(=O)[C@H](CO)NC(=O)[C@H](Cc4cnc[nH]4)NC(=O)[C@@H](NC(=O)[C@H](CC(C)C)NC(=O)[C@H](CO)NC(=O)[C@@H](NC(=O)[C@H](Cc4ccc(O)cc4)NC(=O)[C@H](CC(N)=O)NC(=O)[C@H](CC(N)=O)NC(C)=O)[C@@H](C)O)[C@@H](C)CC)[C@@H](C)CC)C(N)=O)nn3)CC[C@]3(C)[C@H](CC[C@@H]4[C@@]5(C)CC[C@H](OC(C)=O)C(C)(C)[C@@H]5CC[C@]43C)[C@@H]12 (Ac-NNYTSLIHSLIEESQNQQEKNEQELL[βAla]K(X5)-NH2)
- selectivity ratio [1]: > 603
- EC50 [2]: 41.4 nM
- CC50 at 96 h [3]: > 25000 nM
- EC50 [4]: 20.8 nM

Compound: C=CCOC(=O)[C@]12CC[C@@H](C)[C@H](C)[C@H]1C1=CC[C@@H]3[C@@]4(C)CC[C@H](OC(=O)CCc5cn(CC(=O)NCCCC[C@H](NC(=O)CCNC(=O)[C@H](CC(C)C)NC(=O)[C@H](CC(C)C)NC(=O)[C@H](CCC(=O)O)NC(=O)[C@H](CCC(N)=O)NC(=O)[C@H](CCC(=O)O)NC(=O)[C@H](CC(N)=O)NC(=O)[C@H](CCCCN)NC(=O)[C@H](CCC(=O)O)NC(=O)[C@H](CCC(N)=O)NC(=O)[C@H](CCC(N)=O)NC(=O)[C@H](CC(N)=O)NC(=O)[C@H](CCC(N)=O)NC(=O)[C@H](CO)NC(=O)[C@H](CCC(=O)O)NC(=O)[C@H](CCC(=O)O)NC(=O)[C@@H](NC(=O)[C@H](CC(C)C)NC(=O)[C@H](CO)NC(=O)[C@H](Cc6cnc[nH]6)NC(=O)[C@@H](NC(=O)[C@H](CC(C)C)NC(=O)[C@H](CO)NC(=O)[C@@H](NC(=O)[C@H](Cc6ccc(O)cc6)NC(=O)[C@H](CC(N)=O)NC(=O)[C@H](CC(N)=O)NC(C)=O)[C@@H](C)O)[C@@H](C)CC)[C@@H](C)CC)C(N)=O)nn5)C(C)(C)[C@@H]4CC[C@@]3(C)[C@]1(C)CC2 (Ac-NNYTSLIHSLIEESQNQQEKNEQELL[βAla]K(X9)-NH2)
- selectivity ratio [1]: 3630
- EC50 [2]: 2.18 nM
- CC50 at 96 h [3]: 7920 nM
- EC50 [4]: 2.51 nM

Compound: C=CCOC(=O)[C@]12CC[C@@H](C(=C)C)[C@@H]1[C@H]1CC[C@@H]3[C@@]4(C)CC[C@H](OC(=O)CCc5cn(CC(=O)NCCC(=O)N[C@@H](CC(N)=O)C(=O)N[C@@H](CC(N)=O)C(=O)N[C@@H](Cc6ccc(O)cc6)C(=O)N[C@H](C(=O)N[C@@H](CO)C(=O)N[C@@H](CC(C)C)C(=O)N[C@H](C(=O)N[C@@H](Cc6cnc[nH]6)C(=O)N[C@@H](CO)C(=O)N[C@@H](CC(C)C)C(=O)N[C@H](C(=O)N[C@@H](CCC(=O)O)C(=O)N[C@@H](CCC(=O)O)C(=O)N[C@@H](CO)C(=O)N[C@@H](CCC(N)=O)C(=O)N[C@@H](CC(N)=O)C(=O)N[C@@H](CCC(N)=O)C(=O)N[C@@H](CCC(N)=O)C(=O)N[C@@H](CCC(=O)O)C(=O)N[C@@H](CCCCN)C(=O)N[C@@H](CC(N)=O)C(=O)N[C@@H](CCC(=O)O)C(=O)N[C@@H](CCC(N)=O)C(=O)N[C@@H](CCC(=O)O)C(=O)N[C@@H](CC(C)C)C(=O)N[C@@H](CC(C)C)C(N)=O)[C@@H](C)CC)[C@@H](C)CC)[C@@H](C)O)nn5)C(C)(C)[C@@H]4CC[C@@]3(C)[C@]1(C)CC2 ({X1-βAla}-NNYTSLIHSLIEESQNQQEKNEQELL-NH2)
- selectivity ratio [1]: > 103
- EC50 [2]: 242 nM
- CC50 at 96 h [3]: > 25000 nM
- EC50 [4]: 519 nM

Compound: C=C(C)[C@@H]1CC[C@]2(C(=O)OCc3cn(CC(=O)NCCC(=O)N[C@@H](CC(N)=O)C(=O)N[C@@H](CC(N)=O)C(=O)N[C@@H](Cc4ccc(O)cc4)C(=O)N[C@H](C(=O)N[C@@H](CO)C(=O)N[C@@H](CC(C)C)C(=O)N[C@H](C(=O)N[C@@H](Cc4cnc[nH]4)C(=O)N[C@@H](CO)C(=O)N[C@@H](CC(C)C)C(=O)N[C@H](C(=O)N[C@@H](CCC(=O)O)C(=O)N[C@@H](CCC(=O)O)C(=O)N[C@@H](CO)C(=O)N[C@@H](CCC(N)=O)C(=O)N[C@@H](CC(N)=O)C(=O)N[C@@H](CCC(N)=O)C(=O)N[C@@H](CCC(N)=O)C(=O)N[C@@H](CCC(=O)O)C(=O)N[C@@H](CCCCN)C(=O)N[C@@H](CC(N)=O)C(=O)N[C@@H](CCC(=O)O)C(=O)N[C@@H](CCC(N)=O)C(=O)N[C@@H](CCC(=O)O)C(=O)N[C@@H](CC(C)C)C(=O)N[C@@H](CC(C)C)C(N)=O)[C@@H](C)CC)[C@@H](C)CC)[C@@H](C)O)nn3)CC[C@]3(C)[C@H](CC[C@@H]4[C@@]5(C)CC[C@H](O)C(C)(C)[C@@H]5CC[C@]43C)[C@@H]12 ({X4-βAla}-NNYTSLIHSLIEESQNQQEKNEQELL-NH2)
- selectivity ratio [1]: > 52
- EC50 [2]: 475 nM
- CC50 at 96 h [3]: > 25000 nM
- EC50 [4]: 456 nM
